Values after ≈ are worked out from the molar mass of the structure shown.
Columns and labels:
Type in all cases: functional
Enterococcus faecalis = test: Minimum inhibitory concentration was evaluated in vitro against Enterococcus faecalis MGH-2; settings: Enterococcus faecalis; read-out: MIC
How it was run: (§1)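 Standard microtitration broth assay against a panel of 10 Gram-positive and Gram-negative organisms. MIC read in µg/mL and averaged over multiple experiments.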

Streptococcus pyogenes [1] = test: Compounds were evaluated in vivo for antibacterial activity for mouse protection against Streptococcus pyogenes C 203 after oral administration; settings: Streptococcus pyogenes, C 203, po; read-out: PD50
Enterobacter cloacae = test: Minimum inhibitory concentration in vitro against Enterobacter cloacae MA 2646; settings: Enterobacter cloacae; read-out: MIC
Klebsiella pneumoniae = test: Minimum inhibitory concentration was evaluated in vitro against Klebsiella pneumoniae MGH2; settings: Klebsiella pneumoniae; read-out: MIC; how it was run: as §1
Streptococcus pneumoniae = test: Minimum inhibitory concentration was evaluated in vitro against Streptococcus pneumoniae SV-1; settings: Streptococcus pneumoniae; read-out: MIC; how it was run: as §1
Streptococcus pyogenes [2] = test: Minimum inhibitory concentration was evaluated in vitro against Streptococcus pyogenes C 203; how it was run: as §1
Escherichia coli = test: Antibacterial activity in vitro against Escherichia coli Vogel; settings: Escherichia coli; read-out: MIC; how it was run: as §1
Providencia rettgeri = test: Minimum inhibitory concentration was evaluated in vitro against Providencia rettgeri M1771; settings: Providencia rettgeri; read-out: MIC; how it was run: as §1
Pseudomonas aeruginosa = test: Minimum inhibitory concentration was evaluated in vitro against Pseudomonas aeruginosa UI-18; settings: Pseudomonas aeruginosa; read-out: MIC; how it was run: as §1
Staphylococcus aureus [3] = test: Minimum inhibitory concentration was evaluated in vitro against Staphylococcus aureus H 228; settings: Staphylococcus aureus; read-out: MIC; how it was run: as §1
Staphylococcus aureus [4] = test: Minimum inhibitory concentration was evaluated in vitro against Staphylococcus aureus UC 76; how it was run: as §1
Streptococcus pyogenes [5] = test: Antibacterial activity measured as mouse protection against Streptococcus pyogenes C 203 after subcutaneous administration; settings: Streptococcus pyogenes, C 203, sc; read-out: PD50
[6] = Streptococcus pyogenes, read-out: MIC
[7] = Staphylococcus aureus, read-out: MIC

| SMILES | MIC (Enterococcus faecalis) | ED50 (Streptococcus pyogenes [1]) | MIC (Enterobacter cloacae) | MIC (Klebsiella pneumoniae) | MIC (Streptococcus pneumoniae) | MIC (Streptococcus pyogenes [2]; [6]) | MIC (Escherichia coli) | MIC (Providencia rettgeri) | MIC (Pseudomonas aeruginosa) | MIC (Staphylococcus aureus [3]) | MIC (Staphylococcus aureus [4]; [7]) | ED50 (Streptococcus pyogenes [5]) | MIC (Streptococcus pyogenes [2]) | MIC (Staphylococcus aureus [4]) |
| --- | --- | --- | --- | --- | --- | --- | --- | --- | --- | --- | --- | --- | --- | --- |
| CN[C@@H](C)[C@H]1CCN(c2nc3c(cc2F)c(=O)c(C(=O)O)cn3C2CC2)C1 | 0.8 µg/mL (≈ 2.14 µM) | 23 mg/kg | 0.4 µg/mL (≈ 1.07 µM) | 0.4 µg/mL (≈ 1.07 µM) | 0.4 µg/mL (≈ 1.07 µM) | 0.4 µg/mL (≈ 1.07 µM) | 0.2 µg/mL (≈ 0.534 µM) | 0.8 µg/mL (≈ 2.14 µM) | 3.1 µg/mL (≈ 8.28 µM) | 0.8 µg/mL (≈ 2.14 µM) | 0.2 µg/mL (≈ 0.534 µM) | 15 mg/kg | – | – |
| CCN[C@H](C)[C@@H]1CCN(c2c(F)cc3c(=O)c(C(=O)O)cn(C4CC4)c3c2OC)C1 | 0.013 µg/mL (≈ 0.0311 µM) | 3 mg/kg | 0.2 µg/mL (≈ 0.479 µM) | 0.4 µg/mL (≈ 0.958 µM) | 0.003 µg/mL (≈ 0.00719 µM) | 0.003 µg/mL (≈ 0.00719 µM) | 0.2 µg/mL (≈ 0.479 µM) | 0.8 µg/mL (≈ 1.92 µM) | 3.1 µg/mL (≈ 7.43 µM) | 0.013 µg/mL (≈ 0.0311 µM) | 0.003 µg/mL (≈ 0.00719 µM) | – | – | – |
| C[C@H](N)[C@H]1CCN(c2c(F)c(N)c3c(=O)c(C(=O)O)cn(C4CC4)c3c2F)C1 (stereo in doubt; 32F-S,S) | 0.05 µg/mL (≈ 0.127 µM) | > 25 mg/kg | 0.05 µg/mL (≈ 0.127 µM) | 0.1 µg/mL (≈ 0.255 µM) | 0.025 µg/mL (≈ 0.0637 µM) | – | 0.05 µg/mL (≈ 0.127 µM) | 0.4 µg/mL (≈ 1.02 µM) | 0.4 µg/mL (≈ 1.02 µM) | 0.025 µg/mL (≈ 0.0637 µM) | – | 7 mg/kg | 0.05 µg/mL (≈ 0.127 µM) | 0.013 µg/mL (≈ 0.0331 µM) |
| COc1c(N2CCC(CN)C2)c(F)cc2c(=O)c(C(=O)O)cn(C3CC3)c12 (stereo unspecified) | 0.013 µg/mL (≈ 0.0346 µM) | 11 mg/kg | 0.05 µg/mL (≈ 0.133 µM) | 0.1 µg/mL (≈ 0.266 µM) | 0.003 µg/mL (≈ 0.00799 µM) | 0.003 µg/mL (≈ 0.00799 µM) | 0.05 µg/mL (≈ 0.133 µM) | 0.1 µg/mL (≈ 0.266 µM) | 0.8 µg/mL (≈ 2.13 µM) | 0.025 µg/mL (≈ 0.0666 µM) | 0.003 µg/mL (≈ 0.00799 µM) | 0.6 mg/kg | – | – |
| C[C@@H](N)[C@@H]1CCN(c2nc3c(cc2F)c(=O)c(C(=O)O)cn3-c2ccc(F)cc2F)C1 | 0.1 µg/mL (≈ 0.231 µM) | – | 0.1 µg/mL (≈ 0.231 µM) | 0.2 µg/mL (≈ 0.463 µM) | 0.1 µg/mL (≈ 0.231 µM) | 0.05 µg/mL (≈ 0.116 µM) | 0.1 µg/mL (≈ 0.231 µM) | 0.4 µg/mL (≈ 0.925 µM) | 1.6 µg/mL (≈ 3.7 µM) | 0.1 µg/mL (≈ 0.231 µM) | 0.025 µg/mL (≈ 0.0578 µM) | – | – | – |
| CCN[C@H](C)[C@@H]1CCN(c2nc3c(cc2F)c(=O)c(C(=O)O)cn3-c2ccc(F)cc2F)C1 | 0.4 µg/mL (≈ 0.869 µM) | 10 mg/kg | 0.8 µg/mL (≈ 1.74 µM) | 1.6 µg/mL (≈ 3.47 µM) | 0.2 µg/mL (≈ 0.434 µM) | 0.2 µg/mL (≈ 0.434 µM) | 0.8 µg/mL (≈ 1.74 µM) | 3.1 µg/mL (≈ 6.73 µM) | 3.1 µg/mL (≈ 6.73 µM) | 0.2 µg/mL (≈ 0.434 µM) | 0.05 µg/mL (≈ 0.109 µM) | 6 mg/kg | – | – |
| CC(N)C1CCN(c2cc3c(c(N)c2F)c(=O)c(C(=O)O)cn3C2CC2)C1 (mixture of isomers) | 0.013 µg/mL | 18 mg/kg | 0.025 µg/mL | 0.05 µg/mL | 0.003 µg/mL | 0.003 µg/mL | 0.025 µg/mL | 0.1 µg/mL | 0.4 µg/mL | 0.05 µg/mL | 0.003 µg/mL | 4 mg/kg | – | – |
| CN[C@H](C)[C@@H]1CCN(c2cc3c(cc2F)c(=O)c(C(=O)O)cn3C2CC2)C1 | 0.2 µg/mL (≈ 0.536 µM) | 36 mg/kg | 0.2 µg/mL (≈ 0.536 µM) | 0.4 µg/mL (≈ 1.07 µM) | 0.05 µg/mL (≈ 0.134 µM) | 0.05 µg/mL (≈ 0.134 µM) | 0.1 µg/mL (≈ 0.268 µM) | 0.8 µg/mL (≈ 2.14 µM) | 1.6 µg/mL (≈ 4.28 µM) | 0.2 µg/mL (≈ 0.536 µM) | 0.05 µg/mL (≈ 0.134 µM) | 3 mg/kg | – | – |
| COc1c(N2CC[C@@H]([C@H](C)N)C2)c(F)cc2c(=O)c(C(=O)O)cn(C3CC3)c12 | 0.05 µg/mL (≈ 0.128 µM) | – | 0.8 µg/mL (≈ 2.05 µM) | 0.4 µg/mL (≈ 1.03 µM) | 0.025 µg/mL (≈ 0.0642 µM) | 0.025 µg/mL (≈ 0.0642 µM) | 0.4 µg/mL (≈ 1.03 µM) | 0.4 µg/mL (≈ 1.03 µM) | 1.6 µg/mL (≈ 4.11 µM) | 0.05 µg/mL (≈ 0.128 µM) | 0.013 µg/mL (≈ 0.0334 µM) | 6 mg/kg | – | – |
| CCNCC1CCN(c2c(F)cc3c(=O)c(C(=O)O)cn(C4CC4)c3c2OC)C1 (stereo unspecified) | 0.05 µg/mL (≈ 0.124 µM) | 4 mg/kg | 0.1 µg/mL (≈ 0.248 µM) | 0.2 µg/mL (≈ 0.496 µM) | 0.013 µg/mL (≈ 0.0322 µM) | 0.013 µg/mL (≈ 0.0322 µM) | 0.1 µg/mL (≈ 0.248 µM) | 0.4 µg/mL (≈ 0.991 µM) | 1.6 µg/mL (≈ 3.97 µM) | 0.025 µg/mL (≈ 0.062 µM) | 0.006 µg/mL (≈ 0.0149 µM) | 0.4 mg/kg | – | – |
| CCN[C@H](C)[C@@H]1CCN(c2cc3c(cc2F)c(=O)c(C(=O)O)cn3C2CC2)C1 | 0.1 µg/mL (≈ 0.258 µM) | – | 0.2 µg/mL (≈ 0.516 µM) | 0.4 µg/mL (≈ 1.03 µM) | 0.05 µg/mL (≈ 0.129 µM) | 0.05 µg/mL (≈ 0.129 µM) | 0.2 µg/mL (≈ 0.516 µM) | 0.8 µg/mL (≈ 2.06 µM) | 6.3 µg/mL (≈ 16.3 µM) | 0.1 µg/mL (≈ 0.258 µM) | 0.025 µg/mL (≈ 0.0645 µM) | – | – | – |
| CCN[C@@H](C)[C@H]1CCN(c2cc3c(cc2F)c(=O)c(C(=O)O)cn3C2CC2)C1 | 0.8 µg/mL (≈ 2.06 µM) | – | 0.4 µg/mL (≈ 1.03 µM) | 0.8 µg/mL (≈ 2.06 µM) | 0.4 µg/mL (≈ 1.03 µM) | 0.4 µg/mL (≈ 1.03 µM) | 0.4 µg/mL (≈ 1.03 µM) | 1.6 µg/mL (≈ 4.13 µM) | 12.5 µg/mL (≈ 32.3 µM) | 0.8 µg/mL (≈ 2.06 µM) | 0.4 µg/mL (≈ 1.03 µM) | – | – | – |
